Source: ChEMBL document CHEMBL1955756, “Design and synthesis of novel sulfonamide-containing bradykinin hB(2) receptor antagonists. Synthesis and structure-relationships of α,α-tetrahydropyranylglycine” (Bioorg Med Chem, 2012)
Active and inactive are the calls of the source. The calls are words filed in the database; no cut-off is given here.

Columns and labels:
Cavia porcellus = experiment: Inhibition of bradykinin-induced bronchoconstriction in anesthetized Dunkin-Hartley guinea pig at […], it 5 mins prior bradykinin-induction for every 30 mins up to 210 mins; type: functional, organism-based
Method in brief: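 Anaesthetized male Dunkin Hartley guinea pigs, 350–400 g. Compound given intratracheally, then repeated iv BK challenges (10 nmol/kg) with bronchoconstriction recorded.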

B2 bradykinin receptor [1] = target: T1, B2 bradykinin receptor (Homo sapiens, UniProt P30411); experiment: Antagonist activity at human bradykinin B2 receptor expressed in dhfr-deficient CHO cells assessed as inhibition of bradykinin-induced inositol monophosphate accumulation preincubated for 15 mins prior bradykinin induction measured after 40 mins by liquid scintillation spectrometry; type: functional, cell-based; settings: read-out: pA2 (converted)
T1 sequence (P30411 whole entry): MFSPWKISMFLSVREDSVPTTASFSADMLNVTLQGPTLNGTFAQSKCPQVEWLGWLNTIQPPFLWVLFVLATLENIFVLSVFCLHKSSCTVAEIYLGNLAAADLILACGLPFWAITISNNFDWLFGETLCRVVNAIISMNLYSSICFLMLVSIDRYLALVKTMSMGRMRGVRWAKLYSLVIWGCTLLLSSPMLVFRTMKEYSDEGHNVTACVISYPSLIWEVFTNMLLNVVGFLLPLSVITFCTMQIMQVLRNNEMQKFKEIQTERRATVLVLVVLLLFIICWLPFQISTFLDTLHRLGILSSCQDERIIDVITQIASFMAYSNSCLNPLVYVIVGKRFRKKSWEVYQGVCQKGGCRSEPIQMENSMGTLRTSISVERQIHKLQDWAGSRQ
Method in brief: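 CHOdhfr-/hB2R cells (1.8×10^5/well) plated overnight at 37 °C, labelled 24 h with myo-[3H]inositol (1 uCi/well). Antagonist pre-incubation 15 min, then BK 1×10^-11 to 1×10^-5 M for 40 min at 37 °C in Hepes pH 7.4 buffer with 25 mM LiCl. IP1 radioactivity by liquid scintillation. Agonist curves fitted for EC50; pA2 = log(CR−1) − log[antagonist].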

B2 bradykinin receptor [2] = target: T1, B2 bradykinin receptor; experiment: Displacement of [3H]-Bradykinin from human bradykinin B2 receptor expressed in CHO cells membrane after 60 mins by scintillation counting; type: cell membranes
B1 bradykinin receptor = target: T2, B1 bradykinin receptor (Homo sapiens, UniProt P46663); experiment: Displacement of [3H][desArg9]Lys-Bradykinin from human bradykinin B1 receptor expressed in CHO cells; type: cell-based
T2 sequence (P46663 whole entry): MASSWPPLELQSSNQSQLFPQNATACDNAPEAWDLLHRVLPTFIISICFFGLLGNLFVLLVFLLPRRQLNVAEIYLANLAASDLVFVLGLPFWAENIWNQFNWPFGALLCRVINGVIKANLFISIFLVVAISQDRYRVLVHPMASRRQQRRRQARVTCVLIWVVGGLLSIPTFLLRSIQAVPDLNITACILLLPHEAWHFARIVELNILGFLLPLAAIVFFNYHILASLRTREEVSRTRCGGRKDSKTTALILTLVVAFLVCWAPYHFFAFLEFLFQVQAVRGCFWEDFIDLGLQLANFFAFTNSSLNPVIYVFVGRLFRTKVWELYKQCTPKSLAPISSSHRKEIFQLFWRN

B2 bradykinin receptor [3] = target: T3, B2 bradykinin receptor (Cavia porcellus, UniProt O70526); experiment: Antagonist activity at guinea pig bradykinin B2 receptor in longitudinal smooth muscle assessed as inhibition of bradykinin-induced contractile responses; type: functional; settings: read-out: pA2 (converted)
T3 sequence (O70526 whole entry): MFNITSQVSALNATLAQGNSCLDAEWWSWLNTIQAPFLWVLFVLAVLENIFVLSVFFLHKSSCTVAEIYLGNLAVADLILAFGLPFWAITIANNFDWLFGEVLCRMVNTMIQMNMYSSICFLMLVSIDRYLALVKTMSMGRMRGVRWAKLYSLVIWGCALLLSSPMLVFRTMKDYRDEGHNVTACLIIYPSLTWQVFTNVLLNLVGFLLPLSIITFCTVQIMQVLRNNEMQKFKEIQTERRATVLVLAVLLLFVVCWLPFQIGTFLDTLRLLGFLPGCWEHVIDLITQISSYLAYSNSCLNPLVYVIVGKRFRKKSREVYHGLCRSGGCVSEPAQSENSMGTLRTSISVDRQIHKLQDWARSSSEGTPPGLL

Compound: Cc1cc(C)c2cccc(OCc3c(Cl)ccc(S(=O)(=O)NC4(C(=O)N5CCN(C(=O)CCCC[N+](C)(C)C)CC5)CCOCC4)c3Cl)c2n1
- inhibition (Cavia porcellus): inactive
- Kb (B2 bradykinin receptor [1]): 0.316 nM
- Ki (B2 bradykinin receptor [2]): 0.0794 nM
- Ki (B1 bradykinin receptor): > 10000 nM
- Kb (B2 bradykinin receptor [3]): 0.0631 nM
